Apaf-1 inh = blocks human Apaf-1 apoptosome activity; reconstituted apoptosome caspase-3 activity, DEVD-Rh110 fluorescence; inhibition, % at 20 µM; AID 489030; hit rate 0.71% among 330,000; O14727; active means inhibition of at least 40% at 20 µM;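 further: plate controls were DMSO wells for no effect and DEVD-CHO caspase inhibitor wells for full effect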
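Material: biochemical Apaf-1 apoptosome reconstitution. Medium: Hepes buffer, pH 7.5. Also added: cytochrome c activation, bis-DEVD rhodamine 110 substrate. Timing: 30 min compound preincubation, 50 min activation, room temperature. Measured by: rhodamine 110 fluorescence at Ex 480/Em 540 nm.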
SENP8 block-1 = SENP8 protease inhibition. purified SENP8, Z-RLRGG-aminoluciferin cleavage, luminescence. inhibition, % at 10 µM. Q96LD8. hit rate 1.2% among 330,000; in the data active means inhibition above about 50%
Target sequence (Q96LD8 whole entry, looked up): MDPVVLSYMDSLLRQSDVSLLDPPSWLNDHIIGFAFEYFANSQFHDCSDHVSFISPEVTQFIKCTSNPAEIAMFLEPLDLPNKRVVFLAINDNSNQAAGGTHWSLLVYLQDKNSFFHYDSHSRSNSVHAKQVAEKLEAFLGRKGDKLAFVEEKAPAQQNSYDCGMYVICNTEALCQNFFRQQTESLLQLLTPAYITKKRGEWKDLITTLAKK
SENP7 block = SENP7 protease inhibition. recombinant SENP7, Z-RLRGG-aminoluciferin luminescence, 40 min. inhibition, % at 5 µM. AID 434973. hit rate 1.5% among 330,000;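 active means inhibition above about 50% at the single test dose, limit read from the data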;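 further: plate controls were DMSO with enzyme for no effect and no enzyme buffer wells for full effect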
SENP8 block-2 = inhibitors of human SENP8 protease. Q96LD8. recombinant SENP8, Nedd8 substrate fluorescence. inhibition, % at 20 µM. hit rate 0.64% among 360,000; in the data active means inhibition mostly above about 40%, no sharp cut-off; inactive means mostly below about 27%
UBC13 inh = human UBC13 polyubiquitination inhibition; P61088; UBC13 polyubiquitin chain formation, TR-FRET; inhibition, % at 20 µM; hit rate 0.47% among 330,000; AID 485273; in the data active means inhibition above about 45%, passing the limit was not always enough
SENP6 inh = SENP6 protease inhibition. inhibition, % at 10 µM. Recombinant SENP6 catalytic domain, aminoluciferin luminescence. hit rate 1.8% among 330,000. Q9GZR1;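 active means inhibition above about 50% at the single tested dose, limit read from the data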;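 further: plate controls were DMSO wells with enzyme for no effect and DMSO wells lacking enzyme for full effect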
SENP8 conf = confirmation of human SENP8 protease inhibitors | shares compounds with SENP7 block | Recombinant SENP8, Z-RLRGG-aminoluciferin luminescence, 60 min | inhibition, % at 12.5 µM | hit rate 40% among 6,200 | AID 488912;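 active means mean inhibition across replicates above about 50%, limit read from the data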
SENP6 conf = confirmation of human SENP6 protease inhibitors; shares compounds with SENP7 block; recombinant SENP6, Z-RLRGG-aminoluciferin luminescence; inhibition, % at 12.5 µM; hit rate 58% among 6,200; AID 488915
SENP7 confirm = human SENP7 inhibition, confirmed; recombinant SENP7, Z-RLRGG-aminoluciferin luminescence, 40 min; shares compounds with SENP7 block; hit rate 69% among 6,200; inhibition, % at 12.5 µM; AID 488917
Casp3 select = caspase-3 inhibition (SENP selectivity assay); inhibition, % at 12.5 µM; shares compounds with SENP7 block; AID 488918; purified caspase-3, Z-DEVD-aminoluciferin luminescence, 60 min; hit rate 60% among 6,200;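 active means mean inhibition above about 50%, limit read from the data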;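 further: plate controls were enzyme with DMSO for no effect and wells without caspase-3 for full effect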
Target sequence (P42574 28-227 limits assumed): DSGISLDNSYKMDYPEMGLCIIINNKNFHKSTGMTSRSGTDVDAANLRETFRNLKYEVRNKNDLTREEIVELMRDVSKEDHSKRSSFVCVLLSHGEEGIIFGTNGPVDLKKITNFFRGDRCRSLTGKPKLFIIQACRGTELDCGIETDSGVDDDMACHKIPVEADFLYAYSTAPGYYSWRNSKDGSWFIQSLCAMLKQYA
Luc interf = counter-screen for SENP inhibitors: luminescence interference; shares compounds with SENP7 block; Pre-incubated SENP8/Z-RLRGG-aminoluciferin, luciferase luminescence interference; inhibition, % at 12.5 µM; hit rate 39% among 6,200; AID 488919;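 active means mean inhibition above about 50% when retested at one dose, limit read from the data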;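 further: plate controls were DMSO wells with completed reaction for no effect and substrate without enzyme for full effect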
Active calls of the source: *; . = no result shown. The list is not random: actives were taken first. Their share in the collection is about 3%.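 How the source made its calls, unless noted: active means mean inhibition above about 50% in the one-dose retest (limit read from the data); inactive means the rest.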

SMILES	Apaf-1 inh	SENP8 block-1	SENP7 block	SENP8 block-2	UBC13 inh	SENP6 inh	SENP8 conf	SENP6 conf	SENP7 confirm	Casp3 select	Luc interf
CC1(C)CC(=O)C(C=Nc2ccc3[nH]ncc3c2)=C(O)C1	-8	-4	5	-104	-3	3	.	.	.	.	.
O=C(CCc1ccccc1)NC(c1cccs1)c1cc(Cl)c2cccnc2c1O (centres undefined)	.	.	.	2	.	.	.	.	.	.	.
CN(c1ccc(C(=O)NCCc2ccccc2)cc1)S(C)(=O)=O	-6	-4	55*	10	2	26	8	6	56*	69*	40
Cc1nn(Cc2ccccc2Cl)c(C)c1C(=O)NCCN1C(=O)S/C(=C\c2ccccc2)C1=O	11	-2	66*	7	-6	-9	-11	-4	-2	-2	-8
CN(C)c1ccc(/C=C(\C#N)c2ccccn2)cc1	12	96*	99*	4	-7	96*	98*	99*	102*	97*	72*
N#Cc1cnc2sc3ccccc3n2c1=N	-1	93*	79*	-179	2	94*	95*	96*	100*	97*	94*
CCCCC[C@@H](C)N1C[C@H](COCc2ccccc2)Oc2cc(N3CC[C@@H](O)C3)ccc2S1(=O)=O	.	.	.	15	.	.	.	.	.	.	.
Cc1nc(NC(=O)c2ccccc2)sc1-c1csc(NCc2ccccc2)n1	10	64*	75*	-77	-5	80*	-7	-5	-5	21	12
CCc1ccc(C2CC(c3ccco3)=NN2S(C)(=O)=O)cc1 (centres undefined)	-1	89*	92*	22	-8	94*	96*	97*	102*	96*	92*
O=C(O)c1ccc(N/N=C/c2ccc(-c3cc(Cl)ccc3Cl)o2)cc1	15	53*	-5	-452	3	76*	-4	85*	86*	2	29
COc1ccc(-c2nc3c(Cl)cc(C(F)(F)F)cn3c2Cc2cccc(F)c2)cc1OC	.	.	.	-370	.	.	.	.	.	.	.
N#Cc1ccsc1NC(=O)COC(=O)c1ccc2ccccc2c1	2	84*	86*	17	11	91*	6	67*	100*	80*	20
O=C(NC1CCCCC1)C1c2ccccc2OCC(=O)N1C1CC1 (centres undefined)	.	.	.	2	.	.	.	.	.	.	.
Cc1ccc(NC(=O)CCNS(=O)(=O)c2ccc(OC(F)(F)F)cc2)c(O)c1	-1	4	-5	7	8	-5	.	.	.	.	.
CCc1ccc(-c2cc(C)no2)cc1S(=O)(=O)N1CCOc2ccccc21	13	8	4	21	-6	19	.	.	.	.	.
COc1ccc(-c2csc(-n3cccn3)n2)cc1	11	72*	80*	9	-4	81*	10	79*	96*	65*	69*
CC(C)Oc1ccc(C(=O)Nc2nc3ccccc3[nH]2)cc1	9	97*	100*	0	10	97*	91*	99*	103*	98*	68*
Cc1cccc(NC(=O)CNC(=O)c2cccc(S(=O)(=O)NCc3cccs3)c2)c1C	-2	4	-7	18	10	-4	.	.	.	.	.
O=C(COC(=O)COc1ccc2ccccc2c1)NC1CCCc2ccccc21 (centres undefined)	7	-10	-4	4	2	-30	.	.	.	.	.
COc1ccc(NS(=O)(=O)c2cccc(C(=O)NN=C(C)c3ccco3)c2)cc1	-16	-3	4	6	1	-4	.	.	.	.	.
O=C(Nc1cccc2ccccc12)c1ccc2sc([C@H]3C[C@H](O)[C@@H](CO)O3)nc2c1	.	.	.	13	.	.	.	.	.	.	.
COc1ccc(NC(=O)c2cc3cccc(OC)c3oc2=Nc2ccc(C(=O)O)cc2)cc1OC	.	.	.	14	.	.	.	.	.	.	.
O=C(c1ccccc1-c1nc(-c2ccc(Cl)cc2)no1)N1CCCC1	14	-2	-17	12	-6	-11	.	.	.	.	.
